Entries after “also recorded” stand apart in the source; their conditions may differ.
Tests used:
[1] = molecular target: firefly luciferase [luciferase: P08659]; experiment: ELISA
[2] = molecular target: T1, DnaK-DnaJ (Escherichia coli, UniProt P0A6Y8); experiment: High throughput ATPase assay of DnaK-DnaJ; format: biochemical; details: for inhibition of DnaK-DnaJ ATPase activity upon re-testing: repurchased (fresh) samples
[3] = molecular target: DnaK (Escherichia coli, UniProt P0A6Y8); experiment: Intrinsic ATPase activity of DnaK; format: biochemical; details: without DnaJ stimulation
DnaK, sequence (P0A6Y8 whole entry): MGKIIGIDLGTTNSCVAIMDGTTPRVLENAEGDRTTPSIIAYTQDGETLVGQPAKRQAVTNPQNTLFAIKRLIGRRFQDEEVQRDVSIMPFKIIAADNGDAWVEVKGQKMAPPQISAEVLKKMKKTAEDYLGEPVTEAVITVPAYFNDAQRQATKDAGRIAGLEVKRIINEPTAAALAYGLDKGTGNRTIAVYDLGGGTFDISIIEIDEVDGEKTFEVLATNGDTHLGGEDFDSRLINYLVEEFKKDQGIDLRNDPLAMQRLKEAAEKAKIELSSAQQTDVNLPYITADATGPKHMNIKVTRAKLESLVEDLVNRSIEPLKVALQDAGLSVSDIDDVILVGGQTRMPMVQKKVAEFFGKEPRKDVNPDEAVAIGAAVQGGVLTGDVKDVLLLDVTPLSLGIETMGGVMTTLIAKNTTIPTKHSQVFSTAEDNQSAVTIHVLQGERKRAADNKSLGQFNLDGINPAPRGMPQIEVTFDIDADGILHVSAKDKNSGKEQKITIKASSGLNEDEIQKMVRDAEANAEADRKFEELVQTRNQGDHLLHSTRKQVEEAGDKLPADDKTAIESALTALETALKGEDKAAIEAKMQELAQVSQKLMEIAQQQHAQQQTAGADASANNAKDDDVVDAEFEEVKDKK

[4] = molecular target: DnaK binding to luciferase (Escherichia coli, UniProt P0A6Y8); experiment: ELISA of DnaK binding to the model substrate firefly luciferase; details: 0.05 μM DnaK + 1 mM ATP
DnaK binding to luciferase, sequence (P0A6Y8 whole entry): as above

[5] = molecular target: T1, DnaK-DnaJ; experiment: DnaJ-mediated stimulation of ATP turnover by DnaK; format: biochemical; details: DnaK 0.6 μM
In short: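 E. coli DnaK (purified) at 0.6 µM with DnaJ titrated, in 100 mM Tris-HCl, 20 mM KCl, 6 mM MgCl2, 0.01% Triton X-100, pH 7.4. Reaction started with 7 mM ATP stock and run 3 h at 37 °C. Quinaldine red–molybdate reagent added for 2 min, quenched with sodium citrate, then 15 min at 37 °C. Absorbance read at 530 nm; triplicates.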

T1 sequence (P0A6Y8 whole entry): as above
Escherichia coli heat shock protein 70 (Hsp70/DnaK), sequence (P0A6Y8 whole entry): as above
firefly luciferase [luciferase: P08659], sequence (P08659 whole entry): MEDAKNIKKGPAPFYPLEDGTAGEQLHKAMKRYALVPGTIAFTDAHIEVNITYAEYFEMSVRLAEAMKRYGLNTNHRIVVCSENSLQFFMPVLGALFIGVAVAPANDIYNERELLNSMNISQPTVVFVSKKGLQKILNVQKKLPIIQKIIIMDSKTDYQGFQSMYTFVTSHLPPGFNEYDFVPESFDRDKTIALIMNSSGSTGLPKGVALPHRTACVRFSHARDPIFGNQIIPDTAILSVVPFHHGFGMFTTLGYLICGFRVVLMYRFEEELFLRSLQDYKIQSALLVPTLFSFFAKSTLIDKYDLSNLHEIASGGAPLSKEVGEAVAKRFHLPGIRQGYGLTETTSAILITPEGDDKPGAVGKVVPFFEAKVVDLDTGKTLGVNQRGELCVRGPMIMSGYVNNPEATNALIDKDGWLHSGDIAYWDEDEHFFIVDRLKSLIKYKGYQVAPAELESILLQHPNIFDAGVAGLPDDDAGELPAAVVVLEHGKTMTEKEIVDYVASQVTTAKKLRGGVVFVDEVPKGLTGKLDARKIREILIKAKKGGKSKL

| Compound | IC50 [2] [µM] | inhibition of DnaK-DnaJ ATPase activity upon re-testing [2] | also measured |
| --- | --- | --- | --- |
| Escherichia coli heat shock protein 70 (Hsp70/DnaK) (from UniProt P0A6Y8 1-638) (natural protein) |  |  | Kd [1]: 0.26 µM |
| CCOC(=O)c1c(N)sc2c1CCN(C(C)=O)C2 [3b, ethyl 6-acetyl-2-amino-4,5,6,7-tetrahydrothieno[2,3-c]pyridine-3-carboxylate] | > 500 |  |  |
| CCOC(=O)c1c(N)n(-c2ccccc2)c2nc3ccccc3nc12 [2a, ethyl 2-amino-1-phenyl-1H-pyrrolo[2,3-b]quinoxaline-3-carboxylate] | > 500 |  |  |
| COc1cc(C(=O)NS(=O)(=O)c2ccccc2C)ccc1Cc1cn(C)c2ccc(NC(=O)OC3CCCC3)cc12 [3c, cyclopentyl (3-(2-methoxy-4-((o-tolylsulfonyl)carbamoyl)benzyl)-1-methyl-1H-indol-5-yl) carbamate] | 37 ± 1 |  | effect on the intrinsic ATPase activity of DnaK [3]: little effect on the intrinsic ATPase activity; effect on apparent affinity of DnaK for luciferase [4]: significantly improved the apparent affinity; also recorded: significantly enhanced this interaction; K0.5 of DnaJ ([5]; in presence of 25 μM compound): 0.18 ± 0.01 µM; K0.5 of DnaJ ([5]; in presence of 50 μM compound): 0.96 ± 0.16 µM; K0.5 of DnaJ ([5]; in presence of 100 μM compound): greater than 2 μM |
| O=C(O)c1ccc2c(c1)C1C=CCC1C(c1cccc(C(F)(F)F)c1)N2 (stereo not drawn) [1c, 4-(3-(trifluoromethyl)phenyl)-3a,4,5,9b-tetrahydro-3H-cyclopenta[c]quinoline-8-carboxylic acid] |  | none of these compounds were inhibitors |  |
| CCc1ccc(C2Nc3ccc(C(=O)O)cc3C3C=CCC32)cc1 (stereo not drawn) [1d, 4-(4-ethylphenyl)-3a,4,5,9b-tetrahydro-3H-cyclopenta[c]quinoline-8-carboxylic acid] |  | none of these compounds were inhibitors |  |
| Cc1cc(C(F)(F)F)c(C#N)c(SCC(=O)c2ccccc2)n1 [3a, 6-methyl-2-((2-oxo-2-phenylethyl)thio)-4-(trifluoromethyl)nicotinonitrile] | > 500 |  |  |
| CCCCCCn1c(N)c(C(=O)OCC)c2nc3ccccc3nc21 [2b, ethyl 2-amino-1-hexyl-1H-pyrrolo[2,3-b]quinoxaline-3-carboxylate] | > 500 |  |  |
| O=C(O)c1ccc2c(c1)C1C=CCC1C(c1ccc(Cl)cc1)N2 (stereo not drawn) [1b, 4-(4-chlorophenyl)-3a,4,5,9b-tetrahydro-3H-cyclopenta[c]quinoline-8-carboxylic acid] |  | none of these compounds were inhibitors |  |
| O=C(O)c1cccc2c1NC(c1ccc([N+](=O)[O-])cc1)C1CC=CC21 (stereo not drawn) [1a, 4-(4-nitrophenyl)-3a,4,5,9b-tetrahydro-3H-cyclopenta[c]quinoline-6-carboxylic acid] |  | none of these compounds were inhibitors |  |

Reference: publication PMC3052282 (Journal of biomolecular screening, 2010)
